Measurements from ChEMBL document CHEMBL1671636, “Role of ampD homologs in overproduction of AmpC in clinical isolates of Pseudomonas aeruginosa” (2008).
≈ marks a conversion by molar mass, not a printed value.

Key:
Type in all cases: functional
[1] = system: Pseudomonas aeruginosa; test: Antimicrobial activity against Pseudomonas aeruginosa isolate TX291 obtained from patient with non-cystic fibrosis by agar dilution method
[2] = system: Pseudomonas aeruginosa; test: Antimicrobial activity against Pseudomonas aeruginosa isolate TX292 obtained from patient with non-cystic fibrosis by agar dilution method
[3] = system: Pseudomonas aeruginosa; test: Antimicrobial activity against Pseudomonas aeruginosa isolate 164CD obtained from patient with non-cystic fibrosis by Etest
[4] = system: Pseudomonas aeruginosa; test: Antimicrobial activity against Pseudomonas aeruginosa PAO1 by agar dilution method
[5] = system: Pseudomonas aeruginosa; test: Antimicrobial activity against Pseudomonas aeruginosa isolate PA22 obtained from patient with cystic fibrosis by agar dilution method
[6] = system: Pseudomonas aeruginosa; test: Antimicrobial activity against Pseudomonas aeruginosa isolate PA367 obtained from patient with cystic fibrosis by agar dilution method
[7] = system: Pseudomonas aeruginosa; test: Antimicrobial activity against Pseudomonas aeruginosa isolate PA24 obtained from patient with cystic fibrosis by agar dilution method
[8] = system: Pseudomonas aeruginosa; test: Antimicrobial activity against Pseudomonas aeruginosa isolate PA113 obtained from patient with cystic fibrosis by agar dilution method
[9] = system: Pseudomonas aeruginosa; test: Antimicrobial activity against Pseudomonas aeruginosa isolate GB57 obtained from patient with non-cystic fibrosis by Etest
[10] = system: Pseudomonas aeruginosa; test: Antimicrobial activity against Pseudomonas aeruginosa isolate GB61 obtained from patient with non-cystic fibrosis by Etest
[11] = system: Pseudomonas aeruginosa; test: Antimicrobial activity against Pseudomonas aeruginosa isolate GB61 obtained from patient with non-cystic fibrosis by broth microdilution method
[12] = system: Pseudomonas aeruginosa; test: Antimicrobial activity against Pseudomonas aeruginosa isolate 164CD obtained from patient with non-cystic fibrosis by agar dilution method
[13] = system: Pseudomonas aeruginosa; test: Antimicrobial activity against Pseudomonas aeruginosa PAO1 expressing beta-lactamase AmpD1 by disk diffusion method
How it was run: (§1)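 Each ampD homolog gene, from PAO1 or the clinical isolate, was tested in a plasmid model system. An AmpD-deficient E. coli strain (JRG582) carrying an inducible genetic system was complemented with the gene. Read-out was the ceftazidime inhibition zone diameter in mm; lack of complementation gives a ceftazidime-resistant phenotype.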

[14] = system: Pseudomonas aeruginosa; test: Antimicrobial activity against Pseudomonas aeruginosa isolate PA22 obtained from patient with cystic fibrosis harboring beta-lactamase AmpD1 Gly148ala and Asp183Tyr mutant by disk diffusion method; how it was run: as §1
[15] = system: Pseudomonas aeruginosa; test: Antimicrobial activity against Pseudomonas aeruginosa isolate PA367 obtained from patient with cystic fibrosis harboring beta-lactamase AmpD1 Gly148ala and Asp183Tyr mutant by disk diffusion method; how it was run: as §1
[16] = system: Pseudomonas aeruginosa; test: Antimicrobial activity against Pseudomonas aeruginosa isolate PA24 obtained from patient with cystic fibrosis harboring beta-lactamase AmpD1 12-nt deletion at nucleotide 5064908 and deletion of codons 144-147 by disk diffusion method; how it was run: as §1
[17] = system: Pseudomonas aeruginosa; test: Antimicrobial activity against Pseudomonas aeruginosa isolate PA113 harboring beta-lactamase AmpD1 Gly148Ala, Asp183Tyr mutant obtained from patient with cystic fibrosis by agar dilution method
[18] = system: Pseudomonas aeruginosa; test: Antimicrobial activity against Pseudomonas aeruginosa isolate GB57 harboring beta-lactamase AmpD1 Val10Ile mutant obtained from patient with non-cystic fibrosis by Etest
[19] = system: Pseudomonas aeruginosa; test: Antimicrobial activity against Pseudomonas aeruginosa isolate GB61 harboring beta-lactamase AmpD1 Gly148Ala mutant obtained from patient with non-cystic fibrosis by Etest
[20] = system: Pseudomonas aeruginosa; test: Antimicrobial activity against Pseudomonas aeruginosa isolate TX291 harboring beta-lactamase AmpD1 11-nt deletion at nt 5064907 and frameshift mutation obtained from patient with non-cystic fibrosis by agar dilution method
[21] = system: Pseudomonas aeruginosa; test: Antimicrobial activity against Pseudomonas aeruginosa isolate TX292 harboring beta-lactamase AmpD1 11-nt deletion at nt 5064907 and frameshift mutation obtained from patient with non-cystic fibrosis by agar dilution method
[22] = system: Pseudomonas aeruginosa; test: Antimicrobial activity against Pseudomonas aeruginosa isolate 164CD harboring beta-lactamase AmpD1 Leu32Pro, Gly46Ser, Gly148Ala mutant obtained from patient with non-cystic fibrosis by agar dilution method
[23] = system: Pseudomonas aeruginosa; test: Antimicrobial activity against Pseudomonas aeruginosa PAO1 expressing beta-lactamase AmpDh2 by disk diffusion method; how it was run: as §1
[24] = system: Pseudomonas aeruginosa; test: Antimicrobial activity against Pseudomonas aeruginosa PAO1 expressing beta-lactamase AmpDh3 by disk diffusion method; how it was run: as §1
[25] = system: Pseudomonas aeruginosa; test: Antimicrobial activity against Pseudomonas aeruginosa isolate PA22 obtained from patient with cystic fibrosis harboring beta-lactamase AmpDh3 Asp137Gly, Ala219Thr mutant by disk diffusion method; how it was run: as §1
[26] = system: Pseudomonas aeruginosa; test: Antimicrobial activity against Pseudomonas aeruginosa isolate PA367 obtained from patient with cystic fibrosis harboring beta-lactamase AmpDh3 Asp137Gly, Ala219Thr mutant by disk diffusion method; how it was run: as §1
[27] = system: Pseudomonas aeruginosa; test: Antimicrobial activity against Pseudomonas aeruginosa isolate PA24 obtained from patient with cystic fibrosis harboring beta-lactamase AmpDh3 Ala219Thr mutant by disk diffusion method; how it was run: as §1
[28] = system: Pseudomonas aeruginosa; test: Antimicrobial activity against Pseudomonas aeruginosa isolate PA113 harboring beta-lactamase AmpDh3 Ala219Thr mutant obtained from patient with cystic fibrosis by agar dilution method
[29] = system: Pseudomonas aeruginosa; test: Antimicrobial activity against Pseudomonas aeruginosa isolate TX291 harboring beta-lactamase AmpDh3 Ala208Val mutant obtained from patient with non-cystic fibrosis by agar dilution method
[30] = system: Pseudomonas aeruginosa; test: Antimicrobial activity against Pseudomonas aeruginosa isolate 164CD harboring beta-lactamase AmpDh3 Ile67Thr mutant obtained from patient with non-cystic fibrosis by agar dilution method
[31] = system: Pseudomonas aeruginosa; test: Antimicrobial activity against Pseudomonas aeruginosa isolate GB57 obtained from patient with non-cystic fibrosis by broth microdilution method
[32] = system: Pseudomonas aeruginosa; test: Antimicrobial activity against Pseudomonas aeruginosa isolate GB61 obtained from patient with non-cystic fibrosis by Etest in presence of beta-lactamase inhibitor Tazobactam
[33] = system: Pseudomonas aeruginosa; test: Antimicrobial activity against Pseudomonas aeruginosa isolate TX291 obtained from patient with non-cystic fibrosis by Etest in presence of beta-lactamase inhibitor Tazobactam
[34] = system: Pseudomonas aeruginosa; test: Antimicrobial activity against Pseudomonas aeruginosa isolate TX292 obtained from patient with non-cystic fibrosis by Etest in presence of beta-lactamase inhibitor Tazobactam
[35] = system: Pseudomonas aeruginosa; test: Antimicrobial activity against Pseudomonas aeruginosa isolate 164CD obtained from patient with non-cystic fibrosis by Etest in presence of beta-lactamase inhibitor Tazobactam
[36] = system: Pseudomonas aeruginosa; test: Antimicrobial activity against Pseudomonas aeruginosa PAO1 by Etest
[37] = system: Pseudomonas aeruginosa; test: Antimicrobial activity against Pseudomonas aeruginosa PAO1 by agar dilution method in presence of beta-lactamase inhibitor Tazobactam
[38] = system: Pseudomonas aeruginosa; test: Antimicrobial activity against Pseudomonas aeruginosa isolate PA22 obtained from patient with cystic fibrosis by agar dilution method in presence of beta-lactamase inhibitor Tazobactam
[39] = system: Pseudomonas aeruginosa; test: Antimicrobial activity against Pseudomonas aeruginosa isolate PA367 obtained from patient with cystic fibrosis by agar dilution method in presence of beta-lactamase inhibitor Tazobactam
[40] = system: Pseudomonas aeruginosa; test: Antimicrobial activity against Pseudomonas aeruginosa isolate PA24 obtained from patient with cystic fibrosis by agar dilution method in presence of beta-lactamase inhibitor Tazobactam
[41] = system: Pseudomonas aeruginosa; test: Antimicrobial activity against Pseudomonas aeruginosa isolate PA113 obtained from patient with cystic fibrosis by agar dilution method in presence of beta-lactamase inhibitor Tazobactam
[42] = system: Pseudomonas aeruginosa; test: Antimicrobial activity against Pseudomonas aeruginosa isolate GB57 obtained from patient with non-cystic fibrosis by Etest in presence of beta-lactamase inhibitor Tazobactam

C[C@H]1[C@H](NC(=O)/C(=N\OC(C)(C)C(=O)O)c2csc(N)n2)C(=O)N1S(=O)(=O)O [AZTREONAM] showed an MIC [1] of 64 µg/mL (≈ 147 µM), an MIC [2] of 64 µg/mL (≈ 147 µM) and an MIC [3] of over 256 µg/mL. It also gave an MIC [4] of 4 µg/mL (≈ 9.19 µM), an MIC [5] of 4 µg/mL (≈ 9.19 µM) and an MIC [6] of 4 µg/mL (≈ 9.19 µM). For the same molecule, the MIC [7] was 128 µg/mL (≈ 294 µM), the MIC [8] was 16 µg/mL (≈ 36.7 µM) and the MIC [9] was over 256 µg/mL. It also gave an MIC [10] of 48 µg/mL (≈ 110 µM).
For CO/N=C(\C(=O)N[C@@H]1C(=O)N2C(C(=O)[O-])=C(C[N+]3(C)CCCC3)CS[C@H]12)c1csc(N)n1 [CEFEPIME], the MIC [1] was 32 µg/mL (≈ 66.6 µM), the MIC [2] was 32 µg/mL (≈ 66.6 µM) and the MIC [3] was over 256 µg/mL. For the same molecule, the MIC [4] was 1 µg/mL (≈ 2.08 µM), the MIC [5] was 16 µg/mL (≈ 33.3 µM) and the MIC [6] was 16 µg/mL (≈ 33.3 µM). For the same molecule, the MIC [7] was 64 µg/mL (≈ 133 µM), the MIC [8] was 16 µg/mL (≈ 33.3 µM) and the MIC [9] was over 256 µg/mL. It also gave an MIC [10] of 32 µg/mL (≈ 66.6 µM).
In the case of CC(C)(O/N=C(\C(=O)N[C@@H]1C(=O)N2C(C(=O)[O-])=C(C[n+]3ccccc3)CS[C@H]12)c1csc(N)n1)C(=O)O [CEFTAZIDIME], the MIC [11] was 128 µg/mL (≈ 234 µM), the MIC [1] was 32 µg/mL (≈ 58.5 µM) and the MIC [2] was 32 µg/mL (≈ 58.5 µM). The MIC [12] was 128 µg/mL (≈ 234 µM), the “diameter of the inhibition zone (DIZ)” value [13] was 17 mm and the “diameter of the inhibition zone (DIZ)” value [14] was 8 mm. For the same molecule, the “diameter of the inhibition zone (DIZ)” value [15] was 8 mm, the “diameter of the inhibition zone (DIZ)” value [16] was 6 mm and the “diameter of the inhibition zone (DIZ)” value [17] was 8 mm. For the same molecule, the “diameter of the inhibition zone (DIZ)” value [18] was 10 mm, the “diameter of the inhibition zone (DIZ)” value [19] was 12 mm and the “diameter of the inhibition zone (DIZ)” value [20] was 11 mm. For the same molecule, the “diameter of the inhibition zone (DIZ)” value [21] was 11 mm, the “diameter of the inhibition zone (DIZ)” value [22] was 8 mm and the “diameter of the inhibition zone (DIZ)” value [23] was 6 mm. For the same molecule, the “diameter of the inhibition zone (DIZ)” value [24] was 18 mm, the “diameter of the inhibition zone (DIZ)” value [25] was 10 mm and the “diameter of the inhibition zone (DIZ)” value [26] was 10 mm. For the same molecule, the “diameter of the inhibition zone (DIZ)” value [27] was 9 mm, the “diameter of the inhibition zone (DIZ)” value [28] was 9 mm and the “diameter of the inhibition zone (DIZ)” value [29] was 8 mm. The “diameter of the inhibition zone (DIZ)” value [30] was 10 mm, the MIC [4] was 1 µg/mL (≈ 1.83 µM) and the MIC [5] was 16 µg/mL (≈ 29.3 µM). It also gave an MIC [6] of 32 µg/mL (≈ 58.5 µM), an MIC [7] of 128 µg/mL (≈ 234 µM) and an MIC [8] of 32 µg/mL (≈ 58.5 µM). For the same molecule, the MIC [31] was over 128 µg/mL.
CCN1CCN(C(=O)N[C@@H](C(=O)N[C@@H]2C(=O)N3[C@@H]2SC(C)(C)[C@@H]3C(=O)O)c2ccccc2)C(=O)C1=O [PIPERACILLIN] gave an MIC [32] of over 256 µg/mL, an MIC [1] of 256 µg/mL (≈ 495 µM) and an MIC [33] of over 256 µg/mL. It also gave an MIC [2] of 256 µg/mL (≈ 495 µM), an MIC [34] of over 256 µg/mL and an MIC [12] of over 1020 µg/mL. For the same molecule, the MIC [35] was over 256 µg/mL, the MIC [36] was 4 µg/mL (≈ 7.73 µM) and the MIC [37] was 4 µg/mL. It also gave an MIC [5] of 128 µg/mL (≈ 247 µM), an MIC [38] of 64 µg/mL and an MIC [6] of 64 µg/mL (≈ 124 µM). For the same molecule, the MIC [39] was 64 µg/mL, the MIC [7] was 256 µg/mL (≈ 495 µM) and the MIC [40] was 128 µg/mL. For the same molecule, the MIC [8] was 128 µg/mL (≈ 247 µM), the MIC [41] was 64 µg/mL and the MIC [9] was over 256 µg/mL. It also gave an MIC [42] of over 256 µg/mL and an MIC [10] of over 256 µg/mL.
